# Rows were chosen to be rich in hits. Some 3.5% of all compounds tested hit in one or more screens of this group.
# MrgX1 agonist: human MrgX1 receptor agonism, primary screen | MrgX1-HEK293 cells, Fluo-4 calcium fluorescence, agonist mode; stronger effect = higher value | B-score at 10 µM | 0.44% of 310,000 active | Q96LB2 | AID 588627;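 active means calcium response B-score plate-corrected fluorescence ratio at least 3 library SD, with starting fluorescence B-score inside 5 SD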
# Target sequence (Q96LB2 whole entry, looked up): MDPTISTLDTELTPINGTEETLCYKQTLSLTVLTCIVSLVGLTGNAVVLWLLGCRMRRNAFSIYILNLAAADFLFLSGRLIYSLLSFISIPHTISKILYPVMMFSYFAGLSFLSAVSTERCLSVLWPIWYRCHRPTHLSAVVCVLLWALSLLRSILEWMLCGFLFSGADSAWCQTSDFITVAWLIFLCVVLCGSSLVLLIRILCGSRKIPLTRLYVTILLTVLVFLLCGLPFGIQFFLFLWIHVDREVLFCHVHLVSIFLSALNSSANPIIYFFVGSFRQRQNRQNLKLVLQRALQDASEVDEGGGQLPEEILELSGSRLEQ
#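 Assay system: stable human MrgX1 HEK293 cell line. Quantity: 15,000 cells per well. Schedule: cells plated overnight, dye loaded 0.5 h 37 °C, 0.5 h room temperature. Detection: Fluo-4 NW calcium-flux fluorescence, kinetic read. Read-out basis: peak-minus-minimum fluorescence over baseline, converted to B scores. Control set: positive and negative control wells on each plate.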
# MrgX1 antagonist: blocks BAM8-22 activation of human MrgX1 receptor; AID 588676; MRGX1-HEK293 calcium flux, Fluo-4, BAM8-22 antagonism; stronger effect = lower value; B-score at 10 µM; 1.3% of 310,000 active;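 active means calcium-response B-score plate-corrected more than 3 library SD below zero, starting fluorescence within 5 deviations, no agonist response on first addition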;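 further: peak minus trough fluorescence over baseline after final BAM8-22 challenge near maximal dose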
# RGS4 block: inhibitors of human RGS4 | P49798 | HEK293 M3R/RGS4 inducible, Fluo-4 calcium flux; stronger effect = higher value; triggered by carbachol at its EC20 | B-score at 10 µM | 0.45% of 310,000 active;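 active means B-score, a plate-corrected calcium signal, over three deviations above library mean, with baseline fluorescence within five deviations of library mean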;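 further: RGS4 expression induced by doxycycline in cells with stable M3 receptor; B-score is computed from the integrated fluorescence ratio over baseline after carbachol; higher B-score means a larger calcium signal and so more RGS4 inhibition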
# MrgX1 allo act: human MrgX1 positive allosteric modulation, primary screen. Q96LB2. MrgX1-HEK293, Fluo-4 calcium flux, FDSS; stronger effect = higher value. B-score at 10 µM. 0.63% of 310,000 active;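 active means plate-corrected calcium response at least 3 library SD above typical, normal starting fluorescence, not activating the receptor alone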;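 further: compound read alongside a low EC10 to EC30 dose of BAM8-22 agonist; peak minus trough fluorescence over baseline measured at the second addition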
# RGS4 act: RGS4 potentiation or activation. HEK293 M3R/inducible RGS4, carbachol calcium flux Fluo4; stronger effect = lower value. B-score at 10 µM. 0.92% of 310,000 active. AID 463111;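 active means B-score of the integrated calcium signal more than 4 SD below the library mean, with starting fluorescence not abnormally high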;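 further: negative B-score means reduced calcium response which marks RGS4 activation or potentiation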
#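 Assay system: Inducible-RGS4 HEK293 cells carrying M3 receptor | Schedule: Compound preincubation 20 min at room temperature before agonist | Signal: Kinetic calcium fluorescence imaging with Fluo4-AM dye, 2 µM | Read-out basis: B score from integrated fluorescence ratio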
# * = called active by the depositor; i = inactive; x = no result shown.
SMILES,MrgX1 agonist,MrgX1 antagonist,RGS4 block,MrgX1 allo act,RGS4 act
Clc1ccc(OCc2nc3ccccc3[nH]2)cc1,i,i,i,i,i
CC(Oc1ccc(Br)cc1Br)C(=O)Nc1cccnc1Cl (stereo unspecified),i,i,i,i,i
CC(=O)Nc1ccc(NC(=O)C(C)OC(=O)C(C)SCC(=O)Nc2ccc(F)cc2)cc1 (stereo unspecified),i,i,i,i,i
Fc1ccc(C(CCCn2nnc(-c3cccnc3)n2)c2ccc(F)cc2)cc1,i,i,i,i,-8.7*
O=C(COc1ccc(Cl)cc1Cl)N1CCN(c2ccccn2)CC1,i,i,i,i,i
COc1ccc(-c2cc(C3CC3)nc(SCC(=O)c3cccs3)c2C#N)cc1,i,i,i,i,i
O=C(O)c1cccc(N2C(=O)c3ccc(C(=O)c4cccc([N+](=O)[O-])c4)cc3C2=O)c1,i,i,i,i,i
O=C(COc1cccc(Cl)c1)NNC(=S)Nc1ccccc1,i,i,i,8.7*,i
CN1CCN(c2ccccc2NC(=O)c2ccc(-c3cccc(Cl)c3)o2)CC1,i,i,i,i,-8.5*
COc1ccc(OC)c(/C=C2/Sc3ccccc3C2=O)c1,i,i,i,8.7*,i
CCOC(=O)N1CCN(S(=O)(=O)c2ccc(C(=O)N(CCCN(C)C)c3nc4cc(OC)ccc4s3)cc2)CC1,i,i,i,i,-7.6*
CCN1C(=O)/C(=C\c2ccc(-c3cccc(C(=O)OC)c3)o2)SC1=Nc1ccc(C(=O)O)cc1,i,-6.5*,i,i,i
COc1ccccc1CNS(=O)(=O)c1ccc2c(c1)NC(=O)C(C)S2 (stereo unspecified),i,i,i,i,i
CCn1nccc1C(=O)Nc1ccc(C(=O)OC(C)C)cc1,i,i,i,i,i
O=C1c2ccccc2C(=O)C1c1ccc(Cl)cc1,i,-6.5*,i,i,i
CC#CCCc1nc2ccccc2c(=O)n1N,i,-6*,i,i,i
c1ccc(CN2CCN(CCOCCOc3ccc4c(c3)CCC4)CC2)cc1,i,-5.6*,i,i,i
Cc1cccc(NC(=O)c2cccc(S(=O)(=O)N3CCc4ccccc4C3)c2)n1,i,i,i,i,i
Cc1ccc(-n2nc3c(N4CCC(C(=O)NCCc5cccs5)CC4)nnc(C)c3c2C)cc1,i,i,i,i,i
CC(C)O/C(=N\S(=O)(=O)c1ccc(Cl)cc1)c1ccccc1,i,i,i,i,-7.1*
CCCC(=O)Nc1ccc(-c2csc(N/N=C\c3ccncc3)n2)cc1,i,-5.4*,i,i,-7.2*
C=CCNC(=O)c1ccncc1,i,i,i,i,i
COc1ccc(CCNC(=O)CC(c2ccccc2)c2cccc(C)c2O)cc1OC (stereo unspecified),i,-5.9*,i,i,i
CC(OCCN1CCCC1)(c1ccc(F)cc1)c1ccc(F)cc1,i,i,i,i,-7.5*
O=C(c1ccccc1Cl)N(Cc1ccc(Br)cc1)N1C(=O)CCCC1=O,i,i,i,i,i
SMILES,MrgX1 agonist,MrgX1 antagonist,RGS4 block,MrgX1 allo act,RGS4 act
CC(=O)Cc1nsc(NC(=O)c2ccc(-c3ccc(Cl)cc3Cl)o2)n1,i,i,i,i,i
Cc1ccc2nc(N(CCCN(C)C)C(=O)c3ccc(S(=O)(=O)N4CCCCCC4)cc3)sc2c1,i,i,i,i,i
CC1(C)Cc2ccccc2-c2nc(NCCO)n(-c3ccccc3)c(=O)c21,i,i,i,i,i
Cc1ccc2c(Cl)c(C(=O)NC3CC3)sc2c1,i,i,i,i,i
O=C(CC(c1ccccc1)c1cc(Br)ccc1O)N1CCCCC1 (stereo unspecified),i,i,i,i,i
COc1cccc(NC(=O)C(c2ccccc2)N2CCCCC2)c1 (stereo unspecified),i,i,i,i,-7*
